Screens (PubChem)
Only a sample is shown.
PGC1a acetyl up: raises PGC1a acetylation signal in U2OS cells | U2OS PGC1a acetylation AlphaScreen, overnight | activation, % at 15.6 µM | actives 0.21% (n = 350,000);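 active = every replicate reaching activation of at least 50%, whatever the mean replicate activation; inconclusive = replicates that disagree or another doubt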;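 note: hits raise the AlphaScreen acetylation signal above neutral controls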
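System: flag-PGC1a/GCN5 U2OS cells / Input: 7000 cells/well / Compound: single test concentration per compound / Incubation: overnight compound treatment, 37 °C / Technique: AlphaScreen on lysates with anti-acetyl-lysine antibody, acceptor and donor beads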
Hep G6PC suppr: PGC-1a acetylation activators affecting G6PC expression in hepatocytes. shares compounds with PGC1a acetyl up. primary mouse hepatocytes, G6PC mRNA qPCR, forskolin. G6PC suppression (normalized activity, % of positive control; higher = more suppression), % at 26 µM. 240 tested, under 10 active;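 active = dose curves showing G6PC suppression whose half-maximal dose is at most twice the top valid dose; inconclusive = flat curves with moderate negative activity, or unreliable fits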;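 note: G6PC expression relative to GAPDH housekeeping gene as delta delta Ct; 0% = median of neutral control wells and 100% = median of positive control wells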
Hep PCK1 suppr: PGC-1a acetylation activators affecting PCK1 expression in hepatocytes; shares compounds with PGC1a acetyl up; primary mouse hepatocytes, PCK1 mRNA qPCR, forskolin-stimulated; 230 tested, under 10 active; AID 743465; PCK1 expression decrease, unspecified at 26 µM;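 active = compounds lowering PCK1 expression whose fitted half-maximal concentration is at most twice the top tested dose; inconclusive = flat fit with moderate opposite-direction effect, or poor fit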;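 note: values are delta delta Ct of PCK1 relative to GAPDH; higher delta delta Ct means lower PCK1 expression so positive values indicate hits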
PGC1a hep suppr: PGC-1a acetylation activator altering hepatocyte PGC-1a expression; max activity (PGC-1a expression decrease), %; 240 tested, under 10 active; shares compounds with PGC1a acetyl up; primary mouse hepatocytes, PGC-1a mRNA qPCR, forskolin; top dose 26 µM;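 active = compound lowering PGC-1a expression with fitted half-maximal concentration at most twice its top tested dose; inconclusive = flat curve with moderate opposite-direction effect, or poor fit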;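 note: 0% = neutral control wells median and 100% = positive control wells median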
Starred values were filed as active, the others as inactive; i = inactive; ? = inconclusive; · = not tested or not shown; [ ] = remark or other dose.

SMILES	PGC1a acetyl up	Hep G6PC suppr	Hep PCK1 suppr	PGC1a hep suppr
CCc1ccc(C(=O)Nc2cccnc2Oc2ccc(Cl)cc2)cc1	-87	·	·	·
Cc1nn2c(NCCCN3CCOCC3)c3c(nc2c1-c1ccccc1)CCC3	67*	i	426	53
NNS(=O)(=O)c1ccc(Cc2ncc(C(F)(F)F)cc2Cl)s1	-50	·	·	·
Cc1nonc1NC(=O)CSc1nc(C2CCCCC2)nc2ccccc12	-55	·	·	·
COc1ccccc1Oc1ccc2c(c1)C(=O)N(c1ccc(C)cc1)C2=O	-104	·	·	·
CC(C)OC(=O)c1c(F)c(F)c(N2CCOCC2)c(F)c1F	-57	·	·	·
O=C(CSc1nc2ccccc2c(=O)n1CC1CCCO1)N1CCN(c2ccccc2)CC1 (stereo unspecified)	-42	·	·	·
COc1ccc(Cn2nnnc2CN(Cc2cc3ccc(C)cc3[nH]c2=O)C2CCCC2)cc1	-42	·	·	·
O=C1c2ccccc2C(=O)N1c1ccc(Cc2ccncc2)cc1	-56	·	·	·
O=C(C[C@@H]1CC[C@@H]2[C@H](COC[C@@H](O)CN2S(=O)(=O)c2ccc(Cl)cc2)O1)N[C@@H]1CCN(Cc2ccccc2)C1	-48	·	·	·
Cc1ccc(-n2cccn2)c(CN2CCCC(C(=O)c3sccc3C)C2)c1 (stereo unspecified)	68*	·	·	?
O=C(NCc1cccnc1)/C(=C\c1ccc(-c2ccc(Cl)c(Cl)c2)o1)S(=O)(=O)c1ccccc1	-59	·	·	·
COc1ccc(-n2c(SCC#N)nnc2-c2cccnc2)cc1	-43	·	·	·
O=c1c2cn(Cc3ccc(F)cc3)c3ccc(F)cc3c-2nn1Cc1ccc(F)cc1	-45	·	·	·
O=C(C[C@@H]1C[C@@H]2c3cc(NC(=O)Nc4ccccc4F)ccc3O[C@@H]2[C@@H](CO)O1)NCc1ccc(Oc2ccccc2)cc1	-84	·	·	·
CC(C)C(=O)Nc1cccc(NC(=S)NC(=O)c2ccc([N+](=O)[O-])cc2)c1	-48	·	·	·
CC1CC(NS(=O)(=O)c2cccs2)CC(C)(C)C1 (stereo unspecified)	265*	99	69	157
Nc1ccc2c(c1)C(=O)C(=O)c1ccccc1-2	-107	·	·	·
CCOc1ccc(N(C)S(=O)(=O)c2cc(-c3cc(C)no3)ccc2C(C)C)cc1	65*	·	·	?
CO[C@H]1CN(C)C(=O)c2cc(NC(C)=O)ccc2OC[C@@H](C)N(CC2CCCCC2)C[C@@H]1C	-41	·	·	·
CCN(C(=O)CN1CCN(c2ccccc2O)CC1)c1c(N)n(Cc2ccccc2)c(=O)[nH]c1=O	-50	·	·	·
CN1C[C@H](C(=O)N[C@]2(C)O[C@@]3(O)[C@@H]4CCCN4C(=O)[C@H](Cc4ccccc4)N3C2=O)CC2c3cccc4[nH]cc(c34)C[C@H]21 (stereo partly specified)	-43	·	·	·
COc1ccc(S(=O)(=O)Nc2ccc3c(c2)C(=O)N([C@@H](C)CO)C[C@@H](C)[C@H](CN(C)S(=O)(=O)c2ccc(Cl)cc2)OCCCC[C@H](C)O3)cc1	-49	161	73	67
O=C(CC1CC1)N[C@H]1CC[C@H](CCNS(=O)(=O)c2ccc(Cl)cc2)O[C@H]1CO	-53	·	·	·
N#C[C@@H]1[C@@H](c2ccc(-c3ccccc3)cc2)[C@@H](CO)N1C(=O)Cc1ccncc1	-63	·	·	·
SMILES	PGC1a acetyl up	Hep G6PC suppr	Hep PCK1 suppr	PGC1a hep suppr
Cc1ccccc1Cn1cc(NC(=O)c2cc(-c3cccs3)on2)cn1	?	·	-14	22
Cc1ccccc1Cn1cnc2c(nnn2Cc2ccc(F)cc2)c1=O	-48	·	·	·
CC(C)[C@H](NC(=O)NCc1cccs1)C(=O)O	-85	·	·	·
COc1cc(NC(=O)NCc2ccco2)ccc1-c1ccc(NC(=O)NCc2ccco2)cc1OC	-48	·	·	·
CCOc1ccc(Nc2oc(-c3ccc(Cl)cc3)nc2C#N)cc1	62*	-53[8 µM]	54	20
O=C(/C=C/c1ccccc1)CC(O)(c1ccccc1)C(F)(F)F (stereo unspecified)	-42	·	·	·
Cc1cc(C)c2nc(N(CCCN(C)C)C(=O)c3ccc(S(=O)(=O)N4CCCCCC4)cc3)sc2c1	64*	i	183	41
C[C@H]1CN([C@@H](C)CO)S(=O)(=O)c2ccc(Br)cc2O[C@H]1CN(C)S(C)(=O)=O	-107	·	·	·
CCOC(=O)c1sc2nc(C)nc(NCc3ccccc3OC)c2c1C	-63	101	149	129
CCN1C(=O)CCCc2ccccc21	-68	·	·	·
COc1ccc(OC)c(CNS(=O)(=O)c2cc(-c3cc(C)no3)ccc2OC)c1	-51	·	·	·
CO[C@H]1CN(C)C(=O)c2cc(NC(=O)c3ccccc3F)ccc2OC[C@@H](C)N(C(C)=O)C[C@@H]1C	-130	·	·	·
COC1=CC(=O)c2c(ccc3ncnc(N)c23)C1=O	-66	·	·	·
CCN(CC)CCNC(=O)c1ccc2c(c1NCCO)C(=O)c1ccccc1C2=O	-92	·	·	·
CC(C)(O)c1cc(=O)sc2nc3ccccc3n12	-50	·	·	·
COc1cccc(N(C(=O)CCl)C(C(=O)NCCc2ccccc2)c2cccs2)c1 (stereo unspecified)	-29	·	·	·
COc1ccccc1/C=C/c1nc2ccc(OC(C)=O)cc2c(=O)o1	-40	·	·	·
CC(c1ccccc1)N1CCN(C(=O)CCl)CC1 (stereo unspecified)	-48	·	·	·
O=C1CCCc2ccccc2N1Cc1ccc(Cl)cc1Cl	-56	·	·	·
O=C1/C(=C\c2ccco2)SC(=S)N1Cc1ccccc1	-41	·	·	·
Cc1cccc(N(CC(=O)NC(C)(C)C)C(=O)CNC(=O)c2cccs2)c1	-47	·	·	·
Cc1ccc(S(=O)(=O)N(Cc2ccc(F)cc2)Cc2ccco2)cc1	71*	0	31	?
C[C@@H]1CN([C@H](C)CO)C(=O)c2cccc(NC(=O)c3nc4ccccc4s3)c2O[C@@H]1CN(C)C(=O)Nc1ccc(F)cc1	-46	·	·	·
C=CCn1c(C)cc(C(=O)Cn2ncc(Cl)c(Cl)c2=O)c1C	-41	·	·	·
O=C(Cc1ccc(Cl)cc1)c1c[nH]c(C(=O)NCc2cccnc2)c1	65*	127	233	52
SMILES	PGC1a acetyl up	Hep G6PC suppr	Hep PCK1 suppr	PGC1a hep suppr
CC1CCCCC12NC(=O)N(CC(=O)NCc1ccc3c(c1)OCO3)C2=O (stereo unspecified)	-46	·	·	·
CN(Cc1cnc2nc(N)nc(N)c2n1)c1ccc(C(=O)N[C@@H](CCC(=O)O)C(=O)O)cc1	-43	·	·	·
O=C(Cn1ncc(Cl)c(Cl)c1=O)NC(=O)NC1CCCCC1	-58	·	·	·
Cc1ccc(-c2n[nH]c(=S)n2/N=C/c2cccn2C)cc1	-50	·	·	·
Cc1cc(O)c(N=Nc2ccc(C(=O)O)cc2)cc1C	-50	·	·	·
C[C@@H]1CN([C@@H](C)CO)C(=O)c2c(c3ccccc3n2C)-c2ccccc2CO[C@@H]1CN(C)C(=O)Nc1cccc(C(F)(F)F)c1	79*	103[23.5 µM]	45[23.5 µM]	58
C/C(=N\Nc1nc(C)cc(=O)[nH]1)C1CC1	-41	·	·	·
C/C=C/c1ccc2c(c1)O[C@H](CN(C)C(=O)C1CC1)[C@H](C)CN([C@@H](C)CO)S2(=O)=O	-47	·	·	·
Cn1nc(C(=O)N2CCCCC2)c2c1-c1ccccc1S(=O)(=O)C2	-48	·	·	·
CCOC(=O)C1CCN(C(=O)CSc2ccc(Br)cc2)CC1	-40	·	·	·
CS(=O)(=O)N1CCCC(C(=O)NCc2ccccn2)C1 (stereo unspecified)	-47	·	·	·
O=C(O)COc1ccc(/C=C2/SC(=S)N(Cc3ccccc3)C2=O)cc1	-72	·	·	·
CC(C)[C@H](C)NC(=O)N(C)C[C@H]1OCc2ccccc2-c2c(n(C)c3ccccc23)C(=O)N([C@H](C)CO)C[C@H]1C	59*	3	5.6	59
Cc1cc(Br)c(OCc2ccc(C(=O)N/N=C/c3ccc[nH]3)cc2)c(Br)c1	-87	·	·	·
C[C@@H]1CN([C@@H](C)CO)C(=O)CCCn2cc(nn2)CO[C@H]1CN(C)Cc1ccc2c(c1)OCO2	-59	·	·	·
Cc1ccc2c(Cl)cc(Cl)c(OCc3c(C)noc3C)c2n1	-45	·	·	·
